Laboratory results from paper PMC8092417 (Anti-cancer drugs, 2020).

How the values were obtained:
[1] = test system: MDA-MB-231 cells; assay: Ki-67 immunofluorescence staining for proliferation; format: cell-based, human; details: MDA-MB-231, 1 μM, 72 hours
[2] = test system: TU-BcX-4IC explants; assay: Western blot of treated PDX tumor explants; format: cell-based, human; details: 24 hours
[3] = test system: MDA-MB-231 cells; assay: Crystal violet staining, cells remaining / viability dose-response; format: cell-based, human
In short: (§1)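 Cells were plated at 5,000/well in 5% charcoal-stripped DMEM for 48 h, then exposed to test compound or DMSO vehicle for 72 h at 37 °C, 5% CO2. They were fixed with glutaraldehyde for 20 min and stained for 20 min with 0.1% crystal violet in 90% methanol. After overnight drying, cells were lysed in 33% acetic acid and read at 620 nm. Signal was normalized to DMSO and plotted as dose-response.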

[4] = test system: BT-549 cells; assay: as above; format: cell-based, human
In short: as §1

[5] = test system: TU-BcX-4IC cells; assay: Crystal violet staining, cells remaining / viability dose-response; format: cell-based, human; details: 1 μM, 72 hours
[6] = test system: BT549 cells; assay: Transwell migration assay; format: cell-based, human; details: BT549, pretreated 1 μM 72 hours, 24 hours migration
In short: (§2)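 Cells were pretreated 72 h with test compound (1 μM) or DMSO, and viable cells were then seeded into transwell chambers for 24 h. Non-migrated cells were removed. Migrated cells were fixed, crystal violet-stained, imaged by brightfield and counted. Counts were normalized to DMSO per cell line; triplicate experiments.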

[7] = test system: TU-BcX-4IC cells; assay: Transwell migration assay; format: cell-based, human; details: pretreated 1 μM 72 hours, 24 hours migration
In short: as §2

[8] = test system: MDA-MB-231 cells; assay: qRT-PCR of epithelial and mesenchymal genes; format: cell-based, human; details: MDA-MB-231, 1 μM, 72 hours
In short: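 MDA-MB-231 cells in 5% charcoal-stripped DMEM were pre-exposed for 72 h to test compound (1 μM) or DMSO. RNA was then isolated and gene expression measured by quantitative real-time PCR.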

[9] = test system: BT-549 cells; assay: qRT-PCR of epithelial and mesenchymal genes; format: cell-based, human; details: BT-549, 1 μM, 72 hours
In short: (§3)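 Cells were treated 72 h with test compound (1 μM) or DMSO. Total RNA was column-isolated and checked for quantity and quality by absorbance (260, 280 nm). Then 2 μg total RNA was reverse-transcribed and gene expression measured by qRT-PCR.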

[10] = test system: TU-BcX-4IC cells; assay: qRT-PCR of epithelial and mesenchymal genes; format: cell-based, human; details: 1 μM, 72 hours
In short: as §3

[11] = test system: TU-BcX-49S cells; assay: qRT-PCR of epithelial and mesenchymal genes; format: cell-based, human
[12] = test system: TU-BcX-4IC M2 spheres; assay: Mammosphere formation and area quantification; format: cell-based, human; details: 7 days treatment
In short: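 Cells were plated at 1,000/well in low-attachment plates in serum-free F12/DMEM with B-27 and left 24 h to form spheres. Spheres were then exposed to test compound or DMSO for one week, re-dosed every three days. Spheres were imaged at 40X or 100X, and length and width were measured to calculate area, which was compared with DMSO controls.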

[13] = test system: MDA-MB-231 M2 spheres; assay: Mammosphere formation and area quantification; format: cell-based, human; details: MDA-MB-231, 7 days treatment
In short: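 MDA-MB-231 cells were seeded at 1,000/well in low-attachment wells in serum-free F12/DMEM plus B-27 and allowed 24 h to form spheres. Spheres were then treated with test compound or DMSO for one week, re-dosed every three days. Imaging was at 40X or 100X. Sphere length and width were measured, area was calculated, and values were compared with DMSO controls.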

[14] = biological target: LOK (Homo sapiens, UniProt O94804); assay: Kinase inhibition assay; format: biochemical; details: 1 μM
Chain of LOK (O94804 whole entry): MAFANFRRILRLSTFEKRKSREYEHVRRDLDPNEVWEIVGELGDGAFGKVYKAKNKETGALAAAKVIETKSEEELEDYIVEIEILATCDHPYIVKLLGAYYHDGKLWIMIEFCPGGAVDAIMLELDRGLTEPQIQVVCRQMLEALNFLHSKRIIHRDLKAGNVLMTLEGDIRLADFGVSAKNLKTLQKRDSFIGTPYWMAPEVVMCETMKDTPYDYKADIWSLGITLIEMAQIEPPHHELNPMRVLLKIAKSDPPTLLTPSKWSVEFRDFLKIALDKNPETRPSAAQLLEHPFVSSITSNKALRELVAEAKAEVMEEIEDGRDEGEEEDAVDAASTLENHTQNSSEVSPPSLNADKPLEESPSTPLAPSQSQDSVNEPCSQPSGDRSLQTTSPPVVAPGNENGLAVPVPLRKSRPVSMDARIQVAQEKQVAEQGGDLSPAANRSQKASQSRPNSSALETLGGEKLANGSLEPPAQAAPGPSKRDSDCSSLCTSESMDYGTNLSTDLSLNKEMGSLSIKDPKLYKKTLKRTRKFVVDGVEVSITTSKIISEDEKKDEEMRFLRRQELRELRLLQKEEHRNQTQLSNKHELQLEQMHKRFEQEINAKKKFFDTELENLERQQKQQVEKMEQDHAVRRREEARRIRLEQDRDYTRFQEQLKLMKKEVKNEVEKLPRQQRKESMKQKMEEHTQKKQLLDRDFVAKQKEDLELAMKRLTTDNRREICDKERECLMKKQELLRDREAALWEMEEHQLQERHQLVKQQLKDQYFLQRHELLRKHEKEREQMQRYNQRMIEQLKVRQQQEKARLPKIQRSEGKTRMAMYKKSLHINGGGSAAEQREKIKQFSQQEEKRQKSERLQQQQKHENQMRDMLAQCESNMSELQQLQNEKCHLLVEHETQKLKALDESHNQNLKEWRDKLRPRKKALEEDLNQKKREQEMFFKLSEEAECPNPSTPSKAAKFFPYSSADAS

[15] = biological target: T1, NEK2 (Homo sapiens, UniProt P51955); assay: Kinase inhibition assay; format: biochemical; details: 1 μM
T1 sequence (P51955 1-445): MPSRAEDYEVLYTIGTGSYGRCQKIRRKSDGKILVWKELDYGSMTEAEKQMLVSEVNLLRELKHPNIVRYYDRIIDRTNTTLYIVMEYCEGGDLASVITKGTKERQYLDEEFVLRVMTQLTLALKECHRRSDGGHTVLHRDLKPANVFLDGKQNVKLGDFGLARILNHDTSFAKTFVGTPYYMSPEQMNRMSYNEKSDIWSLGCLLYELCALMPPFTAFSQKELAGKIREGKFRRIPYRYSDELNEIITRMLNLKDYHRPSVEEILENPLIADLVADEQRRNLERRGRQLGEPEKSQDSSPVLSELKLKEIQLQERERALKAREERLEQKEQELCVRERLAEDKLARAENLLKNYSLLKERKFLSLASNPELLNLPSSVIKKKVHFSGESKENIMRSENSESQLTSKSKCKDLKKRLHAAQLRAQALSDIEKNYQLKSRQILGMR

[16] = biological target: HIPK4 (Homo sapiens, UniProt Q8NE63); assay: Kinase inhibition assay; format: biochemical; details: 1 μM
Chain of HIPK4 (Q8NE63 whole entry): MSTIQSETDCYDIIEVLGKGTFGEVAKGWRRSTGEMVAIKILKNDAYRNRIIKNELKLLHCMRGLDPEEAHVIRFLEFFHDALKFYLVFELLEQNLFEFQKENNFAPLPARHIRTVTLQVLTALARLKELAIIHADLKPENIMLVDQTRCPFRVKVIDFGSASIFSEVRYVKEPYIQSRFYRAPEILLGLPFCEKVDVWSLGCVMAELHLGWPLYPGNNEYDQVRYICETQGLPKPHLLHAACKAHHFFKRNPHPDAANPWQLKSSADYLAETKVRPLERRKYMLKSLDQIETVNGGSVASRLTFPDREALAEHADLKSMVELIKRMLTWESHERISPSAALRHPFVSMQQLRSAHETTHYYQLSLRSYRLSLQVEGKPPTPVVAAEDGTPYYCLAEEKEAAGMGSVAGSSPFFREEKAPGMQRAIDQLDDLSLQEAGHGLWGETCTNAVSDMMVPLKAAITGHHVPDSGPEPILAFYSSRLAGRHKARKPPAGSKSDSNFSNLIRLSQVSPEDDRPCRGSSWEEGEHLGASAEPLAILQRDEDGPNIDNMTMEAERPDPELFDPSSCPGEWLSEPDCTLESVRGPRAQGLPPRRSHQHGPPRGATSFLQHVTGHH

[17] = biological target: MST2 (Homo sapiens, UniProt Q13188); assay: Kinase inhibition assay; format: biochemical; details: 1 μM
Chain of MST2 (Q13188 whole entry): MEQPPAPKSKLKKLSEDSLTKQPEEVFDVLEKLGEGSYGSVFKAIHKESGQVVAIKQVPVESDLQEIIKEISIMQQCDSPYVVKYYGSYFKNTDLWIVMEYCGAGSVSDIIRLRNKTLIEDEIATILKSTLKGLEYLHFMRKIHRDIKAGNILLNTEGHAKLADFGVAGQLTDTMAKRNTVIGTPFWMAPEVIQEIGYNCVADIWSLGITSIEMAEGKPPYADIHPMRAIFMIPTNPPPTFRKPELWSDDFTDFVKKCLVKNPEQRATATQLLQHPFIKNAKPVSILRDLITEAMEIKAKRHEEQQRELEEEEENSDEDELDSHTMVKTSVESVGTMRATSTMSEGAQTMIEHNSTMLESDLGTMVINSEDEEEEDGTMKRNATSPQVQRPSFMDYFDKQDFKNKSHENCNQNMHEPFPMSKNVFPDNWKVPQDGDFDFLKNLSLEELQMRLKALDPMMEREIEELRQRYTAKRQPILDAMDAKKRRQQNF

[18] = biological target: MINK (Homo sapiens, UniProt Q8N4C8); assay: Kinase inhibition assay; format: biochemical; details: 1 μM
Chain of MINK (Q8N4C8 whole entry): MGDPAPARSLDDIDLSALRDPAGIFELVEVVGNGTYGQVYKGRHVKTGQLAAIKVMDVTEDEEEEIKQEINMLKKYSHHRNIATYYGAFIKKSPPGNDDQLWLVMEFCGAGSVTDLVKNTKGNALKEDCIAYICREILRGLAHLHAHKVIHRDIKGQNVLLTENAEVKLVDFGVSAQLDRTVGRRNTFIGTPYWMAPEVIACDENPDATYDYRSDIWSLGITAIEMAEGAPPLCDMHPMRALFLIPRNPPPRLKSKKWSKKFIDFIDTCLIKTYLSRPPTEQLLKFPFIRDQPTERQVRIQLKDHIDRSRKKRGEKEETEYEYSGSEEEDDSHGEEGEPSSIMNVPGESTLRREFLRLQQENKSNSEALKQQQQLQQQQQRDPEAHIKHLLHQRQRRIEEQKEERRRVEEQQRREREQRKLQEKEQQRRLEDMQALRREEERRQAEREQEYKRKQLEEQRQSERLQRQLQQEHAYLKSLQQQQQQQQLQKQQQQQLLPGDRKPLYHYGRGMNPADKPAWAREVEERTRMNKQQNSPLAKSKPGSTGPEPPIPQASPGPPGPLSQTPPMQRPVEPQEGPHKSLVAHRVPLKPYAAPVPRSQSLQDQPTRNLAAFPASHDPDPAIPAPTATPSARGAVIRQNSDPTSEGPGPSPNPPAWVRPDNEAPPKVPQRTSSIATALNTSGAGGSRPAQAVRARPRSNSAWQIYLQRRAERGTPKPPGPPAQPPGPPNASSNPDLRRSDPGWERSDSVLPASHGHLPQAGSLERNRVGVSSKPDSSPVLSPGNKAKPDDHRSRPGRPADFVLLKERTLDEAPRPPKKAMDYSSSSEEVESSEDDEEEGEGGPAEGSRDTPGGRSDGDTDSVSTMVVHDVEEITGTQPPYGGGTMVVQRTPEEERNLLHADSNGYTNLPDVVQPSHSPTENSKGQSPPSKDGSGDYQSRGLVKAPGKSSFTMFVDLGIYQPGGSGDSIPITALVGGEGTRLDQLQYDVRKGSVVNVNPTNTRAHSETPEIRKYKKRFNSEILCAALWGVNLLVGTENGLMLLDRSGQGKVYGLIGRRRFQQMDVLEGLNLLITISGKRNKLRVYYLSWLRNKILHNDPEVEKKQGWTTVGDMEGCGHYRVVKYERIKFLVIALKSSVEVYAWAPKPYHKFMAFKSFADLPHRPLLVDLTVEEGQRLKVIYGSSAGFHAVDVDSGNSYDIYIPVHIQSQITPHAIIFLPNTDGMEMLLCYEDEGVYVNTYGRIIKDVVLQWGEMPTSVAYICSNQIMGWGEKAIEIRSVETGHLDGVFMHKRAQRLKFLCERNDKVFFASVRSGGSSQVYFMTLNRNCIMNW

CC[C@@H]1C(=O)N(C)c2cnc(Nc3ccc(C(=O)NC4CCN(C)CC4)cc3OC)nc2N1C1CCCC1 [BI2536]
Ki-67 positive cells (cell proliferation) [1]: significantly reduced the number of Ki-67 positive cells

CC[C@@H]1C(=O)N(C)c2cnc(Nc3ccc(C(=O)N[C@H]4CC[C@H](N5CCN(CC6CC6)CC5)CC4)cc3OC)nc2N1C(C)C [BI6727]
MMP9 protein expression [2]: suppressed the mesenchymal markers ZEB1 and MMP9 expression
ZEB1 protein expression [2]: suppressed the mesenchymal markers ZEB1 and MMP9 expression

COc1cc2ncn(-c3cc(OCc4sccc4Cl)c(C(N)=O)s3)c2cc1OC [GSK448459A]
IC50 ([3]; Homo sapiens, MDA-MB-231, 72 h, read-out: IC-50, number of cells remaining): 50 µM
Number of cells remaining compared to DMSO controls ([3]; MDA-MB-231, 1 μM, 72 hours): increased number of cells remaining
Number of cells remaining compared to DMSO controls ([4]; BT-549, 1 μM, 72 hours): increased number of cells remaining
IC50 ([4]; Homo sapiens, BT-549, 72 h, read-out: IC-50, number of cells remaining): 7.5 µM
Number of cells remaining compared to DMSO controls [5]: increased number of cells remaining
Ki-67 positive cells (cell proliferation) [1]: decreased Ki-67 positive cells
Transwell cell migration [6]: most suppressive effects on cell migration
Transwell cell migration [7]: most suppressive effects on cell migration
MMP9 mRNA expression [8]: significantly downregulated MMP9 expression
SNAI1 mRNA expression [8]: significantly decreased SNAI1 expression
ZEB1 mRNA expression [8]: significantly increased ZEB1 expression
cFOS mRNA expression [8]: suppressive effects in all three TNBC cell lines, although not significantly
CDH1 mRNA expression [9]: significantly reduced CDH1 mRNA expression
MMP9 mRNA expression [9]: Neither GSK346294A nor GSK448459A affected MMP9 expression
SNAI1 mRNA expression [9]: increased SNAI1 expression in BT-549 cells significantly
cFOS mRNA expression [9]: suppressive effects in all three TNBC cell lines, although not significantly
MMP9 mRNA expression [10]: Neither GSK346294A nor GSK448459A affected MMP9 expression
ZEB1 mRNA expression [10]: suppressed ZEB1 expression in TU-BcX-4IC cells albeit not significantly
cFOS mRNA expression [10]: suppressive effects in all three TNBC cell lines, although not significantly
cFOS mRNA expression [11]: Neither GSK346294A nor GSK448459A suppressed cFOS mRNA expression
MMP9 protein expression [2]: did not suppress MMP9 and ZEB1 protein expressions
ZEB1 protein expression [2]: did not suppress MMP9 and ZEB1 protein expressions
Mammosphere formation (sphere area) [12]: significantly suppressed mammosphere formation
Sphere area [13]: significantly increased sphere area
Binding activity to LOK [14]: 99.1%
Binding activity against NEK2 [15]: significant binding activity
Binding activity to NEK2 [15]: 97.1%
Binding activity against HIPK4 [16]: significant binding activity
Binding activity against MST2 [17]: significant binding activity
Binding activity against MINK [18]: significant binding activity
